In ChEMBL document CHEMBL1781932 (J Med Chem, 2011):
In brackets after ≈: the same amount, converted by molar mass.

Experiments:
Format in all cases: functional
Klebsiella pneumoniae [1] = assay: Antimicrobial activity against tetracycline-resistant Klebsiella pneumoniae isolate 153 harboring tetA gene by CLSI dilution method
Acinetobacter baumannii = assay: Antimicrobial activity against tetracycline-susceptible Acinetobacter baumannii isolate 110 by CLSI dilution method
Method in brief: (§1)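 Broth microdilution per CLSI in fresh cation-adjusted Mueller Hinton broth, kept at 4 °C before testing, with defibrinated horse blood added as appropriate. Strains were from ATCC. MIC in µg/mL. Runs were accepted when comparator antibiotics against ATCC quality-control strains fell within recommended ranges.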

Escherichia coli [2] = assay: Antimicrobial activity against tetracycline-resistant Escherichia coli isolate 155 harboring tetA gene by CLSI dilution method
Klebsiella pneumoniae [3] = assay: Antimicrobial activity against tetracycline-susceptible Klebsiella pneumoniae isolate 109 by CLSI dilution method; method in brief: as §1
Staphylococcus aureus [4] = assay: Antimicrobial activity against tetracycline-resistant Staphylococcus aureus isolate 158 harboring tetK gene by CLSI dilution method
Streptococcus pneumoniae [5] = assay: Antimicrobial activity against tetracycline-resistant Streptococcus pneumoniae isolate 160 harboring tetM gene by CLSI dilution method
Enterococcus faecalis [6] = assay: Antimicrobial activity against tetracycline-resistant Enterococcus faecalis isolate 159 harboring […] gene by CLSI dilution method
Escherichia coli [7] = assay: Antimicrobial activity against tetracycline-susceptible Escherichia coli isolate 107 by CLSI dilution method; method in brief: as §1
Pseudomonas aeruginosa = assay: Antimicrobial activity against tetracycline-susceptible Pseudomonas aeruginosa isolate 111 by CLSI dilution method; method in brief: as §1
Streptococcus pneumoniae [8] = assay: Antimicrobial activity against tetracycline-susceptible Streptococcus pneumoniae isolate 106 by CLSI dilution method; method in brief: as §1
Staphylococcus aureus [9] = assay: Antimicrobial activity against tetracycline-susceptible Staphylococcus aureus isolate 101 by CLSI dilution method
Staphylococcus aureus [10] = assay: Antimicrobial activity against methicillin-, tetracycline-resistant Staphylococcus aureus isolate 161 harboring tetM gene by CLSI dilution method
Enterobacter cloacae = assay: Antimicrobial activity against tetracycline-susceptible Enterobacter cloacae isolate 108 by CLSI dilution method; method in brief: as §1
Enterococcus faecalis [11] = assay: Antimicrobial activity against tetracycline-susceptible Enterococcus faecalis isolate 103 by CLSI dilution method; method in brief: as §1

Structure (SMILES) | MIC (Klebsiella pneumoniae [1]) [µg/mL] | MIC (Acinetobacter baumannii) [µg/mL] | MIC (Escherichia coli [2]) [µg/mL] | MIC (Klebsiella pneumoniae [3]) [µg/mL] | MIC (Staphylococcus aureus [4]) [µg/mL] | MIC (Streptococcus pneumoniae [5]) [µg/mL] | MIC (Enterococcus faecalis [6]) [µg/mL] | MIC (Escherichia coli [7]) [µg/mL] | MIC (Pseudomonas aeruginosa) [µg/mL] | MIC (Streptococcus pneumoniae [8]) [µg/mL] | MIC (Staphylococcus aureus [9]) [µg/mL] | MIC (Staphylococcus aureus [10]) [µg/mL] | MIC (Enterobacter cloacae) [µg/mL] | MIC (Enterococcus faecalis [11]) [µg/mL]
CC(C)Oc1c2c(c(O)c3cc(CN4CCC4)ccc13)C(=O)C1=C(O)[C@]3(O)C(=O)C(C(N)=O)=C(O)[C@@H](N(C)C)[C@@H]3C[C@@H]1C2 | 32 (≈ 54.1 µM) | 2 (≈ 3.38 µM) | 16 (≈ 27 µM) | 16 (≈ 27 µM) | 0.25 (≈ 0.423 µM) | 0.0625 (≈ 0.106 µM) | 4 (≈ 6.76 µM) | 4 (≈ 6.76 µM) | > 32 | 0.0313 (≈ 0.0529 µM) | 0.125 (≈ 0.211 µM) | 4 (≈ 6.76 µM) | 16 (≈ 27 µM) | 0.5 (≈ 0.845 µM)
CN(C)c1ccc(-c2ccc3cc4c(c(O)c3c2)C(=O)C2=C(O)[C@]3(O)C(=O)C(C(N)=O)=C(O)[C@@H](N(C)C)[C@@H]3C[C@@H]2C4)cc1 | > 32 | > 32 | > 32 | > 32 | 16 (≈ 27.4 µM) | > 32 | 16 (≈ 27.4 µM) | > 32 | > 32 | > 32 | > 32 | > 32 | > 32 | > 32
CN(C)[C@@H]1C(O)=C(C(N)=O)C(=O)[C@@]2(O)C(O)=C3C(=O)c4c(c(Cl)c5ccc(F)cc5c4O)C[C@H]3C[C@@H]12 | > 32 | > 32 | > 32 | > 32 | 2 (≈ 3.87 µM) | > 32 | 2 (≈ 3.87 µM) | > 32 | > 32 | > 32 | 2 (≈ 3.87 µM) | 2 (≈ 3.87 µM) | > 32 | 2 (≈ 3.87 µM)
CNc1c2c(c(O)c3cc(CN4CCC4)ccc13)C(=O)C1=C(O)[C@]3(O)C(=O)C(C(N)=O)=C(O)[C@@H](N(C)C)[C@@H]3C[C@@H]1C2 | > 32 | > 32 | > 32 | 32 (≈ 56.9 µM) | 2 (≈ 3.55 µM) | 1 (≈ 1.78 µM) | 8 (≈ 14.2 µM) | 4 (≈ 7.11 µM) | > 32 | 0.25 (≈ 0.444 µM) | 2 (≈ 3.55 µM) | 8 (≈ 14.2 µM) | 32 (≈ 56.9 µM) | 4 (≈ 7.11 µM)
CNCc1ccc2cc3c(c(O)c2c1)C(=O)C1=C(O)[C@]2(O)C(=O)C(C(N)=O)=C(O)[C@@H](N(C)C)[C@@H]2C[C@@H]1C3 | 8 (≈ 15.8 µM) | 4 (≈ 7.88 µM) | 16 (≈ 31.5 µM) | 4 (≈ 7.88 µM) | 1 (≈ 1.97 µM) | 1 (≈ 1.97 µM) | 4 (≈ 7.88 µM) | 1 (≈ 1.97 µM) | 16 (≈ 31.5 µM) | 0.0625 (≈ 0.123 µM) | 0.5 (≈ 0.985 µM) | 4 (≈ 7.88 µM) | 2 (≈ 3.94 µM) | 0.5 (≈ 0.985 µM)
CCCNCc1ccc2cc3c(c(O)c2c1)C(=O)C1=C(O)[C@]2(O)C(=O)C(C(N)=O)=C(O)[C@@H](N(C)C)[C@@H]2C[C@@H]1C3 | 4 (≈ 7.47 µM) | 1 (≈ 1.87 µM) | 4 (≈ 7.47 µM) | 2 (≈ 3.73 µM) | 0.25 (≈ 0.467 µM) | 0.25 (≈ 0.467 µM) | 4 (≈ 7.47 µM) | 1 (≈ 1.87 µM) | 32 (≈ 59.7 µM) | 0.0156 (≈ 0.0291 µM) | 0.5 (≈ 0.934 µM) | 2 (≈ 3.73 µM) | 2 (≈ 3.73 µM) | 0.5 (≈ 0.934 µM)
CN(Cc1ccc2cc3c(c(O)c2c1)C(=O)C1=C(O)[C@]2(O)C(=O)C(C(N)=O)=C(O)[C@@H](N(C)C)[C@@H]2C[C@@H]1C3)c1ccccc1 | > 32 | > 32 | > 32 | > 32 | 1 (≈ 1.71 µM) | 2 (≈ 3.43 µM) | 4 (≈ 6.85 µM) | > 32 | > 32 | 2 (≈ 3.43 µM) | 1 (≈ 1.71 µM) | 8 (≈ 13.7 µM) | > 32 | 4 (≈ 6.85 µM)
CC(=O)NC1CN(Cc2ccc3cc4c(c(O)c3c2)C(=O)C2=C(O)[C@]3(O)C(=O)C(C(N)=O)=C(O)[C@@H](N(C)C)[C@@H]3C[C@@H]2C4)C1 | 16 (≈ 27.1 µM) | 16 (≈ 27.1 µM) | 16 (≈ 27.1 µM) | 16 (≈ 27.1 µM) | 2 (≈ 3.39 µM) | 2 (≈ 3.39 µM) | 16 (≈ 27.1 µM) | 4 (≈ 6.77 µM) | > 32 | 0.25 (≈ 0.423 µM) | 2 (≈ 3.39 µM) | 8 (≈ 13.5 µM) | 8 (≈ 13.5 µM) | 2 (≈ 3.39 µM)
COCCNCc1ccc2c(N(C)C)c3c(c(O)c2c1)C(=O)C1=C(O)[C@]2(O)C(=O)C(C(N)=O)=C(O)[C@@H](N(C)C)[C@@H]2C[C@@H]1C3 | 32 (≈ 53.8 µM) | 2 (≈ 3.36 µM) | 32 (≈ 53.8 µM) | 16 (≈ 26.9 µM) | 0.5 (≈ 0.841 µM) | 1 (≈ 1.68 µM) | 8 (≈ 13.5 µM) | 4 (≈ 6.73 µM) | > 32 | 0.0625 (≈ 0.105 µM) | 0.5 (≈ 0.841 µM) | 8 (≈ 13.5 µM) | 16 (≈ 26.9 µM) | 1 (≈ 1.68 µM)
CN(C)[C@@H]1C(O)=C(C(N)=O)C(=O)[C@@]2(O)C(O)=C3C(=O)c4c(cc5c(CNC6CC6)cccc5c4O)C[C@H]3C[C@@H]12 | > 32 | 4 (≈ 7.5 µM) | > 32 | 32 (≈ 60 µM) | 1 (≈ 1.87 µM) | 4 (≈ 7.5 µM) | 16 (≈ 30 µM) | 16 (≈ 30 µM) | > 32 | 0.5 (≈ 0.937 µM) | 2 (≈ 3.75 µM) | 16 (≈ 30 µM) | > 32 | 4 (≈ 7.5 µM)
COCCOc1c2c(c(O)c3cc(CN4CCC4)ccc13)C(=O)C1=C(O)[C@]3(O)C(=O)C(C(N)=O)=C(O)[C@@H](N(C)C)[C@@H]3C[C@@H]1C2 | > 32 | 4 (≈ 6.58 µM) | 32 (≈ 52.7 µM) | 8 (≈ 13.2 µM) | 0.5 (≈ 0.823 µM) | 0.25 (≈ 0.411 µM) | 2 (≈ 3.29 µM) | 2 (≈ 3.29 µM) | > 32 | 0.0313 (≈ 0.0515 µM) | 0.25 (≈ 0.411 µM) | 2 (≈ 3.29 µM) | 8 (≈ 13.2 µM) | 0.5 (≈ 0.823 µM)
CN(C)[C@@H]1C(O)=C(C(N)=O)C(=O)[C@@]2(O)C(O)=C3C(=O)c4c(cc5ccc(CN6CC(O)C6)cc5c4O)C[C@H]3C[C@@H]12 | 8 (≈ 14.6 µM) | 4 (≈ 7.28 µM) | 8 (≈ 14.6 µM) | 4 (≈ 7.28 µM) | 1 (≈ 1.82 µM) | 0.5 (≈ 0.91 µM) | 4 (≈ 7.28 µM) | 1 (≈ 1.82 µM) | 32 (≈ 58.2 µM) | 0.0625 (≈ 0.114 µM) | 0.5 (≈ 0.91 µM) | 4 (≈ 7.28 µM) | 2 (≈ 3.64 µM) | 0.5 (≈ 0.91 µM)
CN(C)[C@@H]1C(O)=C(C(N)=O)C(=O)[C@@]2(O)C(O)=C3C(=O)c4c(c(OCC(O)CO)c5ccc(CN6CCC6)cc5c4O)C[C@H]3C[C@@H]12 (some centres undefined) | > 32 | > 32 | > 32 | > 32 | > 32 | 16 (≈ 25.7 µM) | > 32 | > 32 | > 32 | 4 (≈ 6.41 µM) | > 32 | > 32 | > 32 | 32 (≈ 51.3 µM)
CN(C)[C@@H]1C(O)=C(C(N)=O)C(=O)[C@@]2(O)C(O)=C3C(=O)c4c(cc5ccc(-c6ccccc6)cc5c4O)C[C@H]3C[C@@H]12 | > 32 | > 32 | > 32 | > 32 | 4 (≈ 7.4 µM) | > 32 | 0.5 (≈ 0.925 µM) | > 32 | > 32 | > 32 | 2 (≈ 3.7 µM) | 8 (≈ 14.8 µM) | > 32 | 2 (≈ 3.7 µM)
COc1c2c(c(O)c3cc(CN4CCCC4)ccc13)C(=O)C1=C(O)[C@]3(O)C(=O)C(C(N)=O)=C(O)[C@@H](N(C)C)[C@@H]3C[C@@H]1C2 | 8 (≈ 13.8 µM) | 1 (≈ 1.73 µM) | 8 (≈ 13.8 µM) | 4 (≈ 6.92 µM) | 0.125 (≈ 0.216 µM) | 0.25 (≈ 0.433 µM) | 4 (≈ 6.92 µM) | 1 (≈ 1.73 µM) | 16 (≈ 27.7 µM) | 0.0156 (≈ 0.027 µM) | 0.25 (≈ 0.433 µM) | 2 (≈ 3.46 µM) | 4 (≈ 6.92 µM) | 0.25 (≈ 0.433 µM)
CN(C)Cc1ccc2cc3c(c(O)c2c1)C(=O)C1=C(O)[C@]2(O)C(=O)C(C(N)=O)=C(O)[C@@H](N(C)C)[C@@H]2C[C@@H]1C3 | 4 (≈ 7.67 µM) | 2 (≈ 3.83 µM) | 4 (≈ 7.67 µM) | 2 (≈ 3.83 µM) | 0.25 (≈ 0.479 µM) | 0.125 (≈ 0.24 µM) | 1 (≈ 1.92 µM) | 1 (≈ 1.92 µM) | > 32 | 0.0313 (≈ 0.06 µM) | 0.25 (≈ 0.479 µM) | 1 (≈ 1.92 µM) | 2 (≈ 3.83 µM) | 0.25 (≈ 0.479 µM)
